CAL PDZ FP-1: CAL PDZ peptide-binding inhibitors, primary screen, biochemical, fluorescence polarization, Cer-tagged CAL PDZ, HTS. purified CAL PDZ, TMR-peptide fluorescence polarization, 1 h. inhibition, % at 20 µM. 330,000 tested, 0.02% active. AID 504414, 2011;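 active means highest replicate inhibition of at least 40%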;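 further: plate controls were DMSO neutral control wells for no effect and unlabeled competitor peptide control wells for full effect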
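Read-out basis: mP drop reported as inhibition | Assay system: Tagged CAL PDZ protein CerCALP, purified | Benchmarks: Unlabelled peptide for full inhibition, DMSO wells as neutral | Schedule: 1 h incubation at room temperature before polarization reading | Buffer or medium: Sodium phosphate/NaCl buffer pH 7.4 with TCEP, IgG, Thesit | Doses: Single point, 20 µM | Measured by: Fluorescence polarization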
S100A4 inh HTS: inhibitors of S100A4-myosin IIA peptide binding, primary screen, biochemical, fluorescence polarization, TAMRA-MyoIIA peptide. 360,000 tested, 0.14% active. Protein S100-A4 (Homo sapiens), P26447. inhibition, % at 10.7 µM;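 active means mean inhibition of at least 70% across replicates, with every replicate also reaching that level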
Target sequence (P26447 whole entry, looked up): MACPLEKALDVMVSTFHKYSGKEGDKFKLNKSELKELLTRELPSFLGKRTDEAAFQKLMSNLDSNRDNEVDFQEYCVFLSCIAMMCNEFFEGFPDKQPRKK
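Material: S100A4 monomer (human). Medium: Calcium-containing HEPES buffer, pH 7.2. Probe or stimulus: labelled myosin peptide probe, 5 nM. Compound dosing: one concentration per compound. Timing: polarization read 5 min after assay mix addition, stable 5–60 min. Benchmarks: DMSO as neutral control, TFP as positive control.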
DENV2 CPE: inhibitors of DENV2 cytopathic effect, primary screen, cell-based, plate reader, single concentration; CPE inhibition, % at 9.99 µM; 350,000 tested, 1.7% active; DENV2-infected cells, cytopathic effect rescue; in the data active means CPE inhibition above about 20%, passing the limit was not always enough; tested in BHK-21 cells;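 further: 0% = median of neutral control wells and 100% = median of positive control wells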
ERAP1 HTS inh: human ERAP1 aminopeptidase inhibitors, primary screen, biochemical, single point, plate reader; recombinant ERAP1, Leu-AMC fluorescence, 60 min; inhibition, % at 10.7 µM; 340,000 tested, 0.15% active;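 active means mean replicate inhibition of at least 30%, or all replicates individually reaching that 30% level; inactive means mean below 30% and not every replicate reaching it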;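 further: 0% = neutral control wells and 100% = L-leucinethiol positive control wells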
CAL PDZ FP-2: untagged CAL PDZ binding inhibitors, primary screen, biochemical, fluorescence polarization, HTS. inhibition, % at 24.9 µM. Golgi-associated PDZ and coiled-coil motif-containing protein (Homo sapiens), Q9HD26. AID 602252, 2012. purified CAL PDZ, TMR-peptide fluorescence polarization, 1 h. 300,000 tested, 0.92% active;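 active means mean inhibition of at least 30% with at least half of replicates also reaching 30%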;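 further: 0% = DMSO neutral control and 100% = excess unlabeled competitor peptide PRC23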
SIRT5 inh: SIRT5 desuccinylase inhibitors, primary screen, biochemical, fluorescence imaging, single point, set 5. inhibition, % at 15 µM. NAD-dependent protein deacylase sirtuin-5, mitochondrial (Homo sapiens), Q9NXA8. Purified SirT5, succinyl-peptide AMC, trypsin-coupled fluorescence. 330,000 tested, 1.1% active; in the data active means inhibition above about 15%
Target sequence (Q9NXA8 whole entry, looked up): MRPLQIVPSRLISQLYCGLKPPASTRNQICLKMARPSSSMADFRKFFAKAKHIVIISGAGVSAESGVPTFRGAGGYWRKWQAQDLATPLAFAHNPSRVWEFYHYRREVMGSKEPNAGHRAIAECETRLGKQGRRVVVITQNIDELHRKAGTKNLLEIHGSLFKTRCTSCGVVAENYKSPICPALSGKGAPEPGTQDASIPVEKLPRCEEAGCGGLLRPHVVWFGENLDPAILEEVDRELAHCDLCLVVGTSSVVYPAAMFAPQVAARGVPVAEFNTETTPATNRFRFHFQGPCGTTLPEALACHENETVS
Starred values were filed as active, the others as inactive; ? = inconclusive; / = not tested or not shown; ! = repeats disagree. The list is not random: actives were taken first. Their share in the collection is about 2.9%.

SMILES	CAL PDZ FP-1	S100A4 inh HTS	DENV2 CPE	ERAP1 HTS inh	CAL PDZ FP-2	SIRT5 inh
COc1ccc2c3c(n(C)c2c1)[C@H](CO)N(C(=O)C1CC1)CC31CCN(C)CC1	/	4	-12	3	/	3
C[C@H]1CN([C@@H](C)CO)C(=O)Cc2cc(NC(=O)Cc3cn(C)c4ccccc34)ccc2O[C@@H]1CN(C)C(=O)Nc1ccc(C(F)(F)F)cc1	/	-6	?	4	/	2
CCS(=O)(=O)NCC[C@H]1CC[C@H](NC(=O)C2CC2)[C@H](CO)O1	/	15	1	4	/	-6
C[C@@H]1CCCCO[C@H](CN(C)C(=O)CCC(F)(F)F)[C@@H](C)CN([C@@H](C)CO)C(=O)c2cc(NC(=O)C3CCCCC3)ccc2O1	/	-5	-1	-5	/	18*
C[C@@H]1CCCCO[C@H](CN(C)C(=O)Nc2ccc(C(F)(F)F)cc2)[C@H](C)CN([C@@H](C)CO)C(=O)c2cc(NS(=O)(=O)c3ccc(F)cc3)ccc2O1	/	-2	98*	-1	/	0
CO[C@H]1CN(C)C(=O)c2cc(NC(=O)C3CCOCC3)ccc2OC[C@H](C)N(Cc2cccnc2)C[C@H]1C	/	-7	/	/	/	-1
CCCCNc1c(-c2ccc(Sc3ccc(OC)cc3)cc2)nc2cc(C)ccn12	-1	-1	82*	/	-3	/
O=C(OCC(=O)N1CCC(Cc2ccccc2)CC1)c1ccccc1	-2	28	8	5	31*	-4
O=C(C[C@@H]1CC[C@@H]2[C@H](COC[C@H](O)CN2C(=O)c2ccncc2)O1)NCc1ccc(-c2ccccc2)cc1	/	23	-1	-5	/	-2
Cc1c(C(=O)OCC(O)=C(C#N)c2nc3ccccc3[nH]2)oc2ccc(Br)cc12	-1	-6	-1	4	-2	30*
C[C@@H]1CN([C@H](C)CO)C(=O)c2cc(NC(=O)Nc3ccc(C(F)(F)F)cc3)ccc2O[C@@H]1CN(C)C(=O)Nc1ccc(C(F)(F)F)cc1	/	106*	-5	2	/	6
CC(C)CC#Cc1cnc2c(c1)C(=O)N([C@@H](C)CO)C[C@@H](C)[C@H](CN(C)S(=O)(=O)c1cn(C)cn1)O2	/	2	5	0	/	-8
N#C[C@H]1[C@H](c2ccccc2C2=CCCC2)[C@H](CO)N1C(=O)NC1CCCCC1	/	-1	1	3	/	3
S=C1NC(c2ccccc2)=CC(c2ccccc2)N1 (centres undefined)	0	5	0	2	5	3
O=C1NN(c2ccccc2)C(=O)/C1=C/c1ccc(-c2ccc(C(=O)O)cc2)o1	0	-3	1	3	-5	24*
O=C(NCC1CCCCC1)[C@@H]1[C@@H](CO)[C@@H]2Cn3c(cccc3=O)[C@H]1N2CCc1ccccc1	/	-6	110*	1	/	3
CCOC(=O)C1(Cc2ccccc2)CCCN(C(=O)C=C(C)C)C1 (centres undefined)	0	1	-7	-1	/	1
CCc1noc(C)c1C(=O)N(CCOC)c1c(N)n(CC(C)C)c(=O)[nH]c1=O	0	0	-4	95*	38*	-1
CCCC(=O)Nc1ccc2c(c1)OC[C@H](C)N(Cc1ccccc1)C[C@H](C)[C@@H](OC)CN(C)C2=O	/	10	32*	0	/	0
CCCC(NC(=O)C(C)Sc1nnnn1C1CC1)c1ccccc1 (centres undefined)	0	?	90*	5	/	-2
CCCNC(=O)[C@H]1[C@H](CO)[C@H]2Cn3c(ccc(C4=CCCCC4)c3=O)[C@@H]1N2CC	/	2	-1	-4	/	-11
COc1ccc([C@H]2C[C@@H](n3cc(C4CC4)nn3)[C@H](O)CN2Cc2cccs2)cc1	/	-3	35*	-4	/	-1
Cc1ccc(Cl)cc1NC(=O)CSc1sc2c(O)cc(=O)[nH]c2c1C#N	-2	-7	15	2	-1	4
CO[C@@H]1CN(C)C(=O)c2cc(NC(C)=O)ccc2OC[C@H](C)N(Cc2cncnc2)C[C@@H]1C	/	13	16	-2	/	-5
Cc1noc(C)c1S(=O)(=O)Nc1ccc2c(c1)C(=O)N([C@@H](C)CO)C[C@@H](C)[C@H](CN(C)Cc1ccc(C(F)(F)F)cc1)OCCCC[C@H](C)O2	/	18	10	4	/	9
SMILES	CAL PDZ FP-1	S100A4 inh HTS	DENV2 CPE	ERAP1 HTS inh	CAL PDZ FP-2	SIRT5 inh
C/C=C/c1ccccc1[C@H]1[C@@H](C#N)N(C(=O)NC2CCCC2)[C@H]1CO	/	4	60*	-2	/	1
C[C@@H]1CN([C@H](C)CO)C(=O)c2cc(NS(=O)(=O)c3ccc(Cl)cc3)ccc2O[C@@H](C)CCCCO[C@@H]1CN(C)Cc1ccccc1	/	-5	-24	-2	/	21*
CCN(CC)c1ccc2cc(C(=O)NCc3ccc(F)cc3)c(=N)oc2c1	-2	7	26*	-21	0	-1
Cc1cc([N+](=O)[O-])nn1CC(=O)Nc1cc(F)ccc1F	-2	-7	-7	/	69*	-1
CCCCN(C=O)c1c(CC)nc2ccc(C(=O)N3CCN(c4ccccc4)CC3)cn12	/	-2	-5	0	/	-4
CCOC(=O)COc1ccc(Br)cc1/C=C1\SC(N)=NC1=O	-4	-2	37*	4	-9	0
Cc1cc(OCC(=O)NCc2ccccn2)c2c(C)cc(=O)oc2c1	0	11	0	5	47*	-7
Cn1c(=S)[nH]c2sc3c(c2c1=O)CCC(C(C)(C)C)C3 (centres undefined)	-3	-1	-4	-5	-2	35*
O=C(NCc1ccccc1)[C@H]1N[C@H]2c3ccc(-c4ccccc4)c(=O)n3C[C@H]2[C@@H]1CO	/	0	13	0	/	-25
